pIC50: −log10 of the molar value.
How the values were obtained:
[1] = Inhibition of PKA
[2] = target: Cyclin-dependent kinase 2 (Homo sapiens, UniProt P24941); experiment: Inhibition of CDK2
[3] = target: T1, RAC-alpha serine/threonine-protein kinase (Homo sapiens, UniProt P31749); experiment: Inhibition of AKT1
[4] = target: T1, RAC-alpha serine/threonine-protein kinase; experiment: Inhibition of AKT1-mediated PRAS40 phosphorylation in human U87MG cells after 1 hr in presence of 5% FBS by ELISA assay; assay type: cell-based, U-87MG ATCC
Method in brief: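 U87MG cells kept in medium with 5% FBS; inhibitor added as threefold serial dilutions, 1 h incubation at 37 °C, then phospho-PRAS40 measured. Values are means ± SD, n ≥ 3.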

[5] = Clearance in rat; assay type: ADME, organism-based; settings: in vivo
Liver microsomes = experiment: Metabolic stability in rat liver microsome; assay type: ADME
[6] = Metabolic stability in human liver microsomes assessed as compound turnover; assay type: ADME, Microsome; settings: read-out: Activity

T1 sequence (P31749 whole entry): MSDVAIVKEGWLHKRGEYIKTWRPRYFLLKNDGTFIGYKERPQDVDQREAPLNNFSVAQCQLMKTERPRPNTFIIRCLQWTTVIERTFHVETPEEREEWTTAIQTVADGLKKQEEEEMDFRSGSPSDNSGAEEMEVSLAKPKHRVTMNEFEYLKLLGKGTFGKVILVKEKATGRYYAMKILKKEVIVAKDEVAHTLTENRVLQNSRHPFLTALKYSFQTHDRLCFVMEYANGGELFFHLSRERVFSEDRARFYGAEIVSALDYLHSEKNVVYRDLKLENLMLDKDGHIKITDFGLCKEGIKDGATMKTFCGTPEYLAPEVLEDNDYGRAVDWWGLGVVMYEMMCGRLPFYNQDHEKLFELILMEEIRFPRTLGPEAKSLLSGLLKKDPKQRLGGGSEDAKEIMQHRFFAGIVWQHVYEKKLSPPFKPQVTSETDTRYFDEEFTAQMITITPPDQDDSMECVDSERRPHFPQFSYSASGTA

Row | Structure (SMILES) | pIC50 [1] | pIC50 [2] | pIC50 [3] | pIC50 [4] | clearance [5] | Stability (Liver microsomes) | metabolised [6]
1 | N[C@H](CNc1nnc(-c2ccc3cnccc3c2)s1)Cc1ccc(C(F)(F)F)cc1 | 8.22 | 7.30 | – | – | – | – | –
2 | N[C@H](CNC(=O)c1ccc2cnccc2c1)Cc1ccc(C(F)(F)F)cc1 | 5.81 | < 4.60 | 5.47 | – | – | – | –
3 | O=C(N[C@@H](c1ccc(Cl)c(Cl)c1)C1CNC1)c1ccc2cnccc2c1 | 8.00 | 6.16 | 8.15 | 6.62 | 173 mL/min/kg | 33.4% | 10.9%
4 | O=C(N[C@H](c1ccc(Cl)c(Cl)c1)C1CNC1)c1ccc2cnccc2c1 | 7.52 | 5.01 | 6.96 | – | – | – | –
5 | CC(C)CN1CCC([C@@H](NC(=O)c2ccc3cnccc3c2)c2ccc(Cl)c(Cl)c2)CC1 | 5.70 | < 4.60 | 5.67 | – | – | – | –
6 | O=C(NC(c1nccs1)C1CCNCC1)c1ccc2cnccc2c1 (racemic) | 5.97 | < 4.60 | 5.80 | – | – | – | –
7 | O=C(NC(c1ccc(Cl)c(-c2ccccc2)c1)C1CCNCC1)c1ccc2cnccc2c1 (racemic) | 6.66 | < 4.60 | 6.70 | – | – | – | –
8 | O=C(NC(c1cccc(Cl)c1Cl)C1CCNCC1)c1ccc2cnccc2c1 (racemic) | 7.00 | < 4.60 | 6.92 | – | – | – | –
9 | O=C(NC(c1ccc(Cl)c(Cl)c1)C1CCNCC1)c1ccc2[nH]c(=O)oc2c1 (racemic) | 4.86 | – | 6.34 | – | – | – | –
10 | COc1cc2cnccc2cc1C(=O)NC(c1ccc(Cl)c(Cl)c1)C1CCNCC1 (racemic) | 7.52 | – | 7.41 | – | – | – | –
11 | COc1ccc(-c2cc3cnccc3cc2C(=O)NC(c2ccc(Cl)c(Cl)c2)C2CCNCC2)cc1 (racemic) | 6.17 | – | 5.16 | – | – | – | –
12 | O=C(NC(c1ccc(Cl)c(Cl)c1)C1CCNCC1)c1ccc2cnc(F)cc2c1 (racemic) | 7.05 | < 4.60 | 7.70 | 6.41 | 58.3 mL/min/kg | 15.9% | 10%
13 | O=C(NC(c1ccc(Cl)c(Cl)c1)C1CCNCC1)c1ccc2cnc(Cl)cc2c1 (racemic) | – | – | 6.85 | – | – | – | –
14 | O=C(NC(c1ccc(Cl)c(Cl)c1)C1CCCCC1)c1ccc2cnccc2c1 (racemic) | < 4.60 | < 4.60 | 5.24 | – | – | – | –

The remaining compounds from weak to strong by pIC50 [3], led by results:

Row | pIC50 [1] | pIC50 [2] | pIC50 [3] | pIC50 [4] | clearance [5] | Stability (Liver microsomes) | metabolised [6] | Structure (SMILES)
15 | < 4.60 | < 4.60 | 4.69 | – | – | – | – | O=C(NC(c1ccncc1)c1ccc(Cl)c(Cl)c1)c1ccc2cnccc2c1 (racemic)
16 | 5.47 | < 4.60 | 4.90 | – | – | – | – | O=C(NC(c1cncnc1)c1ccc(Cl)c(Cl)c1)c1ccc2cnccc2c1 (racemic)
17 | 6.80 | < 4.60 | 5.57 | – | – | – | – | O=C(NC(c1ccc(F)c(F)c1)C1CCNCC1)c1ccc2cnccc2c1 (racemic)
18 | 6.01 | < 4.60 | 5.64 | – | – | – | – | O=C(N[C@@H](c1ccc(Cl)c(Cl)c1)C1CCN(Cc2ccc(C(F)(F)F)cc2)CC1)c1ccc2cnccc2c1
19 | 6.89 | < 4.60 | 5.82 | – | – | – | – | COc1ccc(C(NC(=O)c2ccc3cnccc3c2)C2CCNCC2)cc1F (racemic)
20 | 6.60 | 4.71 | 6.07 | – | – | – | – | O=C(NC(c1ccccc1)C1CCNCC1)c1ccc2cnccc2c1 (racemic)
21 | 6.59 | < 4.60 | 6.40 | – | – | – | – | O=C(NC(c1ccc2ccccc2c1)C1CCNCC1)c1ccc2cnccc2c1 (racemic)
22 | 5.94 | – | 6.46 | – | – | – | – | O=C1Cc2cc(C(=O)NC(c3ccc(Cl)c(Cl)c3)C3CCNCC3)ccc2N1 (racemic)
23 | 6.07 | – | 6.48 | – | – | – | – | O=C(NC(c1ccc(Cl)c(Cl)c1)C1CCNCC1)c1ccc2cnncc2c1 (single isomer, unassigned)
24 | 6.54 | – | 6.60 | – | – | – | – | O=C(NC(c1ccc(Cl)c(Cl)c1)C1CCNCC1)c1ccc2[nH]ncc2c1 (racemic)
25 | 6.41 | < 4.60 | 6.62 | – | – | – | – | O=C(N[C@@H](c1ccc(Cl)c(Cl)c1)C1CCN(Cc2ccccc2)CC1)c1ccc2cnccc2c1
26 | 6.89 | < 4.60 | 6.72 | – | – | – | – | O=C(NC(c1ccc(Cl)cc1)C1CCNCC1)c1ccc2cnccc2c1 (racemic)
27 | 6.64 | < 4.60 | 6.85 | – | – | – | – | O=C(NC(c1cnc(Cl)c(Cl)c1)C1CCNCC1)c1ccc2cnccc2c1 (racemic)
28 | 6.80 | < 4.60 | 7.10 | – | – | – | – | N#Cc1cc(C(NC(=O)c2ccc3cnccc3c2)C2CCNCC2)ccc1Cl (racemic)
29 | 7.52 | < 4.60 | 7.15 | – | – | – | – | O=C(NC(c1cccc(Cl)c1)C1CCNCC1)c1ccc2cnccc2c1 (racemic)
30 | – | < 4.60 | 7.40 | – | – | – | – | O=C(NC(c1ccc(Cl)c(F)c1)C1CCNCC1)c1ccc2cnccc2c1 (racemic)
31 | 7.30 | < 4.60 | 7.40 | – | – | – | – | O=C(NC(c1ccc(Cl)c(Cl)c1)C1CCNCC1)c1ccc2cnccc2c1 (racemic)
32 | 8.00 | < 4.60 | 7.52 | – | – | – | – | O=C(NC(c1ccc(Cl)c(Cl)c1)C1CCNC1)c1ccc2cnccc2c1 (mixture of isomers)
33 | 6.77 | 6.72 | 7.70 | 6.52 | – | – | – | N[C@H](CNc1nnc(-c2ccc3c(c2)CC(=O)N3)s1)Cc1ccc(C(F)(F)F)cc1
34 | – | 4.68 | 7.70 | – | – | – | – | O=C(NC(c1ccc(Cl)c(Cl)c1)C1CCCNC1)c1ccc2cnccc2c1 (stereo not drawn)
35 | 8.00 | 6.44 | 8.15 | – | – | – | – | CN1CC([C@@H](NC(=O)c2ccc3cnccc3c2)c2ccc(Cl)c(Cl)c2)C1
